From PubChem BioAssay
The list is not random: actives were taken first. Their share in the collection is about 1.9%.
NPY-Y1 antag: NPY-Y1 (human) receptor antagonism; HEK293-CNG Y1 cells, membrane potential fluorescence; NPY at EC95, then isoproterenol; inhibition, % at 3.6 µM; 200,000 tested, 1% active; AID 1040;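 active means inhibition above the campaign mean inhibition of all tested compounds plus 3 SD, cut at about 20% in these data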;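 further: 0% = DMSO wells given NPY plus isoproterenol and 100% = isoproterenol alone without NPY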
Target sequence (P25929 whole entry, looked up): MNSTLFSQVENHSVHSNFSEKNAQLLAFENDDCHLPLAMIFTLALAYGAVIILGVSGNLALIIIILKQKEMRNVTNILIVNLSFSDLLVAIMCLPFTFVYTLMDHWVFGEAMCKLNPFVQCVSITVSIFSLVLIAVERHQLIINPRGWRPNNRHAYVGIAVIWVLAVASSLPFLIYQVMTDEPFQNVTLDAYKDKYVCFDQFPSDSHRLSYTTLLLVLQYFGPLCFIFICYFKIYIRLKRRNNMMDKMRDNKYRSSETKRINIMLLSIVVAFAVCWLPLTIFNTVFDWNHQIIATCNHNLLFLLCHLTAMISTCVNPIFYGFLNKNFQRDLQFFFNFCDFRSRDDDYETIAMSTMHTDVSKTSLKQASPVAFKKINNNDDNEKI
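Material: HEK293 cells co-expressing NPY Y1 receptor and cyclic-nucleotide gated channel. Timing: compound incubation 1 h at room temperature, readout 45 min post-stimulation. Signal: fluorescence, membrane potential probe.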
NPY Y2 blocker: blocks the human neuropeptide Y Y2 receptor | P49146 | NPY-Y2 expressing cells, antagonist mode | inhibition, % at 2.7 µM | 140,000 tested, 0.99% active; in the data active means inhibition above about 17%;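 further: 0% = vehicle with agonist challenge and 100% = reference antagonist with challenge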
NPY2 pot ag: potentiates or activates human NPY-Y2 receptor; cells expressing NPY-Y2, potentiator/agonist read-out; activation, % at 3.6 µM; 220,000 tested, 0.45% active; in the data active means activation above about 27%;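 further: cells stimulated with NPY near EC25 plus isoproterenol at EC100; 0% = vehicle plus submaximal agonist and 100% = vehicle plus saturating agonist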
NPY1 pot ag: potentiators or agonists of human neuropeptide Y receptor Y1; P25929; activation, % at 3.6 µM; 220,000 tested, 0.37% active; NPY-Y1 expressing cells, potentiator/agonist activation; in the data active means activation above about 33%, passing the limit was not always enough;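 further: cells stimulated with NPY at EC10 then isoproterenol at EC100; 0% = low agonist plus stimulus and 100% = saturating agonist plus stimulus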
NPY-Y2 confirm: human NPY-Y2 potentiation or agonism, confirmation. cell-based NPY-Y2 potentiator/agonist assay. 450 tested, 20% active. AID 1539. shares compounds with NPY2 pot ag. activation, % at 3.6 µM; in the data active means activation above about 33%
NPY-Y1 counter: NPY-Y1 potentiation or agonism as NPY-Y2 counter-screen; shares compounds with NPY2 pot ag; Y1 HEK293-CNG cells, membrane potential fluorescence; activation, % at 3.6 µM; 450 tested, 20% active; AID 1651; in the data active means activation above about 45%;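 further: cells stimulated with submaximal NPY then isoproterenol with phosphodiesterase inhibitor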
NPY-Y1 ag 2: counter-screen for NPY-Y2 potentiators: agonists of human NPY-Y1; shares compounds with NPY2 pot ag; HEK293 Y1-CNGC, membrane potential fluorescence, agonism; activation, % at 3.6 µM; 450 tested, 37% active;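 active means activation above the mean of DMSO-only control wells plus 3 SD, cut at about 18% in these data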;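 further: cells stimulated with 1 µM isoproterenol plus the PDE inhibitor Ro 20-1724; 0% = isoproterenol with DMSO and no NPY and 100% = 40 nM NPY; Y1 agonists lower the membrane potential dye signal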
CNGC inh: counter-screen for NPY-Y2 potentiators: inhibitors of CNG channel activity | 450 tested, 32% active | inhibition, % at 3.6 µM | shares compounds with NPY2 pot ag | HEK293-CNG parental, isoproterenol cAMP, membrane potential fluorescence;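 active means inhibition above the control-well mean plus 3 SD of those wells, cut at about 22% in these data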;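 further: 0% = DMSO with isoproterenol and 100% = DMSO without isoproterenol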
NPY-Y2 ag 2: NPY-Y2 agonism, counter-screen for Y2 potentiators | shares compounds with NPY2 pot ag | HEK293 Y2/CNGC cells, membrane potential fluorescence, agonist mode | activation, % at 3.6 µM | 450 tested, 56% active | AID 1710;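 active means activation above the mean of solvent-only control wells plus 3 SD, cut at about 10% in these data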;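 further: cells stimulated by isoproterenol with no NPY added so direct agonism is tested; 0% = DMSO with isoproterenol alone and 100% = NPY at EC100 plus isoproterenol; agonism lowers probe fluorescence through less cAMP and CNG channel opening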
An asterisk follows results filed as active.

`Cc1ccc(S(=O)(=O)Nc2ccc(NC(=O)c3c(F)c(F)c(F)c(F)c3F)cc2)cc1` gave NPY-Y1 antag -5, NPY2 pot ag 35*, NPY1 pot ag 38, NPY-Y2 confirm 23, NPY-Y1 counter 35, NPY-Y1 ag 2 26*, CNGC inh 28* and NPY-Y2 ag 2 24*.
For COc1ccc(CCNCC(O)Cn2c3ccccc3c3ccccc32)cc1OC (centres undefined) the results were NPY-Y1 antag 6, NPY2 pot ag 17 and NPY1 pot ag 22.
`COc1ccc(N(C)S(=O)(=O)c2cccc(C(=O)NCc3ccc4c(c3)OCO4)c2)cc1` gave NPY-Y1 antag 2, NPY2 pot ag 8 and NPY1 pot ag -11.
N/C(=N\OC(=O)c1ccc(OCC(F)(F)F)nc1)c1ccc(Cl)cc1 was read as NPY2 pot ag 82*, NPY1 pot ag -36, NPY-Y2 confirm -11, NPY-Y1 counter -5, NPY-Y1 ag 2 -16, CNGC inh -11 and NPY-Y2 ag 2 9.
O=C(Nc1ccc(Br)cc1)c1ccc(F)c(S(=O)(=O)NCc2cccs2)c1 was read as NPY-Y1 antag -3, NPY Y2 blocker 0, NPY2 pot ag 36*, NPY1 pot ag -11, NPY-Y2 confirm 0, NPY-Y1 counter -27, NPY-Y1 ag 2 -24, CNGC inh -10 and NPY-Y2 ag 2 -2.
Screening Cc1nn(CC(=O)OCC(=O)NC(C)c2ccccc2)c(C)c1[N+](=O)[O-] (centres undefined) returned NPY-Y1 antag 5, NPY2 pot ag 92*, NPY1 pot ag 18, NPY-Y2 confirm -8, NPY-Y1 counter -1, NPY-Y1 ag 2 -7, CNGC inh -1 and NPY-Y2 ag 2 7.
For O=c1c2ccccc2[nH]c2ccccc12 the results were NPY-Y1 antag 2, NPY Y2 blocker 2, NPY2 pot ag 1 and NPY1 pot ag -20.
`O=C(Nc1cccnc1)c1ccc(S(=O)(=O)c2ccccc2)cc1` gave NPY-Y1 antag 1, NPY2 pot ag -6 and NPY1 pot ag -12.
For CCOC(=O)Cn1c(=O)oc2cc(S(=O)(=O)Nc3ccc(F)cc3)ccc21 the results were NPY-Y1 antag -11, NPY Y2 blocker -1, NPY2 pot ag 36*, NPY1 pot ag 31, NPY-Y2 confirm 16, NPY-Y1 counter 20, NPY-Y1 ag 2 22*, CNGC inh 33* and NPY-Y2 ag 2 12*.
Cn1c(=O)c([N+](=O)[O-])c(NCc2ccc3c(c2)OCO3)c2ccccc21 was read as NPY2 pot ag 99*, NPY1 pot ag 3, NPY-Y2 confirm -15, NPY-Y1 counter -29, NPY-Y1 ag 2 -24, CNGC inh -9 and NPY-Y2 ag 2 -10.
`CCN(CC)S(=O)(=O)c1ccc(/C=C/C(=O)OCC#N)cc1` gave NPY-Y1 antag -5, NPY2 pot ag 2 and NPY1 pot ag 7.
For CC12CCC(C(=O)NCc3cccnc3)(OC1=O)C2(C)C (centres undefined) the results were NPY-Y1 antag 4, NPY Y2 blocker 2, NPY2 pot ag -20 and NPY1 pot ag -3.
O=C(CC1C(=O)NCCN1C(=O)Nc1ccccc1)Nc1ccc(F)cc1 (centres undefined) was read as NPY2 pot ag 19 and NPY1 pot ag 10.
Screening CC1=CC(C)(C)n2c(O)c(N=NC(N)=S)c3cccc1c32 returned NPY-Y1 antag -5, NPY Y2 blocker 1, NPY2 pot ag 13 and NPY1 pot ag -11.
Screening CC(C)(C)N(Cc1cc2ccccc2[nH]c1=O)C(=O)c1cccnc1 returned NPY-Y1 antag -2, NPY Y2 blocker -1, NPY2 pot ag 85*, NPY1 pot ag 14, NPY-Y2 confirm -1, NPY-Y1 counter 0, NPY-Y1 ag 2 0, CNGC inh 1 and NPY-Y2 ag 2 1.
